ChEMBL document CHEMBL4414680, “Identification of new potent A1 adenosine receptor antagonists using a multistage virtual screening approach” (Eur J Med Chem, 2020)

How the values were obtained:
Adenosine receptor A1 [1] = molecular target: T1, Adenosine receptor A1 (Homo sapiens, UniProt P30542); assay: Displacement of [3H]DPCPX from human A1AR expressed in CHO cells incubated for 50 mins by radioligand binding assay; assay type: cell-based
T1 sequence (P30542 whole entry): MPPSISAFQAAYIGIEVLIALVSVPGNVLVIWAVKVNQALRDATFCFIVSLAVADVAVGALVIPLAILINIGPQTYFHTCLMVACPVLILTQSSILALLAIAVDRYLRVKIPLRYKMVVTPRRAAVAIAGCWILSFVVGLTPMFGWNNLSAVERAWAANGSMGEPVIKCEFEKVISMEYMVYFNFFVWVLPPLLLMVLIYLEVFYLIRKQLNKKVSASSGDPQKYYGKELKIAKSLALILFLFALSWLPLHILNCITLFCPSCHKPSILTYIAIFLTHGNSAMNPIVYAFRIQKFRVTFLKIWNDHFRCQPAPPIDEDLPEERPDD

Homo sapiens = species on record: Homo sapiens; assay: Selectivity index, ratio of Ki for human A1AR expressed in CHO cells to Ki for human A2AR expressed in CHO cells by radioligand binding assay; assay type: cell-based
Adenosine receptor A2a = Adenosine receptor A2a (Homo sapiens, UniProt P29274); assay: Displacement of [3H]ZM241385 from human A2AR expressed in CHO cells after 90 mins by radioligand binding assay; assay type: cell-based
Adenosine receptor A2a, sequence (P29274 whole entry): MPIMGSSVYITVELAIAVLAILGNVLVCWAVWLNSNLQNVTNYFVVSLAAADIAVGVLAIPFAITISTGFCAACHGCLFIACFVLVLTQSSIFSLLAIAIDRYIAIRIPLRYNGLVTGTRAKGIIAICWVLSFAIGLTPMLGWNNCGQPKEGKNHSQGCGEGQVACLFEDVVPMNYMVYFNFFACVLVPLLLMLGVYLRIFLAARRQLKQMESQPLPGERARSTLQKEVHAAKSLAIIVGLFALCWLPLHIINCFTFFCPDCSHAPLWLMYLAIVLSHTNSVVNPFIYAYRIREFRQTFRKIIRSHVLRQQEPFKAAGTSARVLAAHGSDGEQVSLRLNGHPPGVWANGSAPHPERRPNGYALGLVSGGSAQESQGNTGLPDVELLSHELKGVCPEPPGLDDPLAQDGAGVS

Adenosine receptor A1 [2] = molecular target: T1, Adenosine receptor A1; assay: Antagonist activity at human A1AR expressed in CHO-K1 cells assessed as reduction in NECA-induced inhibition of forskolin-stimulated cAMP accumulation incubated for 30 mins by fluorescence based assay; assay type: functional, cell-based
Summary of the method: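 CHO-K1 cells stably expressing human A1AR, grown in F12K + 10% FBS + 800 µg/ml hygromycin B at 37 ℃/5% CO2, resuspended in HBSS with 0.1% BSA, 20 mM HEPES, 100 nM IBMX; 8000 cells/well. Ten 3-fold compound dilutions; forskolin (8 µM) plus NECA (40 nM) added, 30 min at 37 ℃. HTRF cAMP detection (Eu3+ cryptate anti-cAMP, d2-cAMP), 1 h room temperature, read at 665/615 nm.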

**Q.** With `Cc1ccc(C(=O)Nc2c(C(=O)NC3CCCC3)[nH]c3ccc(C)cc23)cc1` as the compound, how does the Ki (Adenosine receptor A1 [1]) read?
**A.** The Ki was 0.513 µM.

**Q.** And the Ratio Ki (Homo sapiens)?
**A.** The Ratio Ki was under 0.01.

**Q.** What about the Ki (Adenosine receptor A2a) of the same compound?
**A.** The Ki was over 100 µM.

**Q.** And the IC50 (Adenosine receptor A1 [2])?
**A.** The IC50 was 3.09 µM.

**Q.** Which Ki (Adenosine receptor A1 [1]) does the source give for `CCOC(=O)N1CCN(c2cc(NC3CCCCC3)c3c4c(onc24)-c2ccccc2C3=O)CC1` here?
**A.** The Ki was 19.5 µM.

**Q.** `Cc1ccc(C2=CC(c3ccccc3Cl)n3nc(CCCO)nc3N2)cc1` (stereo unspecified) was tested. Which Ki (Adenosine receptor A1 [1]) did it give?
**A.** Its Ki is 18.6 µM.

**Q.** `Oc1ccccc1Nc1nc(-c2ccccc2)c2cc(Cl)ccc2n1` was tested. Which Ki (Adenosine receptor A1 [1]) did it give?
**A.** The Ki was 20 µM.

**Q.** For `Cc1cc(=O)n2c(n1)NC(Nc1cccc(C)c1C)=NC2c1ccc(F)cc1` (stereo unspecified), which Ki (Adenosine receptor A1 [1]) is on record?
**A.** Its Ki is 3.24 µM.

**Q.** Which results are given for `O=c1[nH]c(N2CCCC2)nc2nccc(-c3ccc(Cl)cc3)c12`?
**A.** Ki (Adenosine receptor A1 [1]): 0.776 µM; Ratio Ki (Homo sapiens): < 0.01; Ki (Adenosine receptor A2a): > 100 µM; IC50 (Adenosine receptor A1 [2]): 1.48 µM

**Q.** Which results are given for `COc1ccc(-c2cc(-c3cccc(Br)c3)c(C#N)c(N)n2)cc1`?
**A.** Ki (Adenosine receptor A1 [1]): 0.209 µM; Ratio Ki (Homo sapiens): 0.006; Ki (Adenosine receptor A2a): 38 µM; IC50 (Adenosine receptor A1 [2]): 1.86 µM

**Q.** Which Ki (Adenosine receptor A1 [1]) does the source give for `COc1ccccc1CNC(=O)c1cc(Nc2ccccc2C)nc2ccccc12` here?
**A.** Its Ki is 1.12 µM.

**Q.** Which Ki (Adenosine receptor A1 [1]) does the source give for `O=C1CC(C(=O)Nc2ccccc2)c2c(nc(SCc3ccccc3F)[nH]c2=O)N1` (stereo unspecified) here?
**A.** Its Ki is 7.24 µM.

**Q.** With `CC(C)C(=O)Nc1nc2n(n1)C(c1ccccc1Cl)C=C(c1ccccc1)N2` (stereo unspecified) as the compound, how does the Ki (Adenosine receptor A1 [1]) read?
**A.** Its Ki is 32.4 µM.

**Q.** With `N#Cc1c(N)nc2c(c1-c1ccc3c(c1)OCO3)CCCC2` as the compound, how does the Ki (Adenosine receptor A1 [1]) read?
**A.** The Ki was 0.0741 µM.

**Q.** And the Ratio Ki (Homo sapiens)?
**A.** Its Ratio Ki is under 0.001.

**Q.** What about the Ki (Adenosine receptor A2a) of the same compound?
**A.** Its Ki is over 100 µM.

**Q.** And the IC50 (Adenosine receptor A1 [2])?
**A.** Its IC50 is 0.417 µM.

**Q.** With `CCC(C(=O)n1nc(-c2ccccc2)nc1N)c1ccccc1` (stereo unspecified) as the compound, how does the Ki (Adenosine receptor A1 [1]) read?
**A.** Its Ki is 10.7 µM.

**Q.** How did the Ki (Adenosine receptor A1 [1]) turn out when `Cc1cc(C)nc(Nc2nc(-c3ccccc3)c3ccc(Cl)cc3n2)n1` was run?
**A.** The Ki was 6.92 µM.

**Q.** `C=CCn1c(SCc2ccccn2)nc2c([nH]c3ccccc32)c1=O` was tested. Which Ki (Adenosine receptor A1 [1]) did it give?
**A.** Its Ki is 0.708 µM.

**Q.** What about the Ratio Ki (Homo sapiens) of the same compound?
**A.** The Ratio Ki was under 0.01.

**Q.** And the Ki (Adenosine receptor A2a)?
**A.** Its Ki is over 100 µM.

**Q.** And the IC50 (Adenosine receptor A1 [2])?
**A.** Its IC50 is 1.26 µM.

**Q.** Which Ki (Adenosine receptor A1 [1]) does the source give for `CCCN(CCC)c1c(-c2ccccc2)c2cc(Cl)ccc2[nH]c1=O` here?
**A.** The Ki was 25.7 µM.

**Q.** For `COc1ccc(/C=C/c2ccnc3nc(N4CCCCC4)[nH]c(=O)c23)cc1`, which Ki (Adenosine receptor A1 [1]) is on record?
**A.** Its Ki is 3.02 µM.

**Q.** Which Ki (Adenosine receptor A1 [1]) does the source give for `O=C(Cn1cc(-c2ccccc2)c2ncn(C3CC3)c(=O)c21)NCc1ccc(F)cc1` here?
**A.** Its Ki is 0.589 µM.

**Q.** And the Ratio Ki (Homo sapiens)?
**A.** The Ratio Ki was 0.016.

**Q.** And the Ki (Adenosine receptor A2a)?
**A.** Its Ki is 36.3 µM.

**Q.** What about the IC50 (Adenosine receptor A1 [2]) of the same compound?
**A.** Its IC50 is 2.82 µM.

**Q.** For `CC(C)CN1C(=O)/C(=C/c2c(NCCc3ccccc3)nc3ccccn3c2=O)SC1=S`, which Ki (Adenosine receptor A1 [1]) is on record?
**A.** Its Ki is 13.5 µM.
